Measurements taken from ChEMBL document CHEMBL2203075, “Terpecurcumins A-I from the rhizomes of Curcuma longa: absolute configuration and cytotoxic activity” (J Nat Prod, 2012).

Tests used:
Type in all cases: functional, cell-based
HepG2 = assay: Cytotoxicity against human HepG2 cells after 72 hrs by crystal violet staining based microplate reader analysis; details: HepG2, 72 h
How it was run: (§1)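 ATCC HepG2 and MDA-MB-231 cells grown in DMEM with 10% FBS and no antibiotics. Medium was changed at 50–60% confluence (24–48 h post-plating), then cells were exposed for 72 h. Fixation used 1% glutaraldehyde in PBS for 15 min, followed by 0.02% aqueous crystal violet for 30 min. After a PBS wash and 70% EtOH solubilization, absorbance was read at 570 nm (ref 405 nm). IC50 derived; Taxol was the positive control.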

MDA-MB-231 = assay: Cytotoxicity against human MDA-MB-231 cells after 72 hrs by crystal violet staining based microplate reader analysis; details: MDA-MB-231, 72 h; how it was run: as §1
A549 = assay: Cytotoxicity against human A549 cells after 72 hrs by crystal violet staining based microplate reader analysis; details: A549, 72 h
How it was run: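 At 50–60% confluence (24–48 h after plating), medium was refreshed before a 72 h treatment. Cells were fixed in 1% glutaraldehyde/PBS for 15 min and stained with 0.02% crystal violet for 30 min. After a PBS wash, dye was solubilized in 70% EtOH and read at A570 (ref 405 nm). IC50 reported; Taxol was the positive control.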

Structure (SMILES) | IC50 (HepG2) [µM] | IC50 (MDA-MB-231) [µM] | IC50 (A549) [µM]
COc1cc(/C=C/C(=O)/C=C(O)/C=C/c2ccc(O[C@H]3C=C(C)[C@@H](O)C[C@@H]3[C@@H](C)CC(=O)C=C(C)C)c(OC)c2)ccc1O [BISABOLOCURCUMIN ETHER] | 15.4 | 10.6 | 16.1
O=C(/C=C/c1ccc(O)cc1)CC(=O)/C=C/c1ccc(O)cc1 [BISDEMETHOXYCURCUMIN] | 62.9 | 38.5 | 38.1
COc1cc(/C=C/C(=O)CC(=O)/C=C/c2ccc(O)c(OC)c2)ccc1O [CURCUMIN] | 31.3 | 37.8 | 49.2
COc1cc(/C=C/C(O)=C/C(=O)/C=C/c2ccc(O)cc2)ccc1O[C@H]1C=C(C)[C@@H](O)C[C@@H]1[C@@H](C)CC(=O)C=C(C)C [DEMETHOXYBISABOLOCURCUMIN ETHER] | 13 | 10.3 | 16.6
COc1cc(/C=C/C(O)=C/C(=O)/C=C/c2ccc(O)cc2)ccc1O [DEMETHOXYCURCUMIN] | 58.1 | 44.3 | 38.1
CC(C)=CC(=O)C[C@H](C)[C@H]1C[C@H](O)C(C)=C[C@@H]1Oc1ccc(/C=C/C(O)=C/C(=O)/C=C/c2ccc(O)cc2)cc1 [DIDEMETHOXYBISABOLOCURCUMIN ETHER] | 22.7 | 30.8 | 27.4
CC(=O)O[C@H]1C(=O)[C@@]2(C)[C@H]([C@H](OC(=O)c3ccccc3)[C@]3(O)C[C@H](OC(=O)[C@H](O)[C@@H](NC(=O)c4ccccc4)c4ccccc4)C(C)=C1C3(C)C)[C@]1(OC(C)=O)CO[C@@H]1C[C@@H]2O [PACLITAXEL] | 0.054 | 0.052 | 0.056
COc1cc(/C=C/C(=O)/C=C(O)/C=C/c2ccc(O[C@H]3C=C(C)[C@@H](O)C[C@@H]3[C@@H](C)CCC=C(C)C)c(OC)c2)ccc1O [TERPECURCUMIN A] | 25 | 27.3 | 30.6
COc1cc(/C=C/C(=O)/C=C(O)/C=C/c2ccc(O[C@H]3C[C@H]([C@@H](C)CCC=C(C)C)[C@@H](O)C=C3C)c(OC)c2)ccc1O [TERPECURCUMIN B] | 64.1 | 74.9 | 61.9
COc1cc(/C=C/C(=O)/C=C(O)/C=C/c2ccc(O[C@H]3C[C@H]([C@@H](C)CCC=C(C)C)C=C[C@@]3(C)O)c(OC)c2)ccc1O [TERPECURCUMIN C] | 29.5 | 24.6 | 35
COc1cc(/C=C/C(=O)/C=C(O)/C=C/c2ccc(O[C@H]3C[C@H]([C@@H](C)CC(=O)C=C(C)C)C=C[C@@]3(C)O)c(OC)c2)ccc1O [TERPECURCUMIN D] | 18.3 | 15.9 | 14.3
COc1cc(/C=C/C(=O)/C=C(O)/C=C/c2ccc(O[C@]3(C)C=C[C@@H]([C@@H](C)CCC=C(C)C)C[C@@H]3O)c(OC)c2)ccc1O [TERPECURCUMIN E] | 35.9 | 84.1 | 41.4
COc1cc(/C=C/C(=O)/C=C(O)/C=C/c2ccc(O[C@]3(C)C=C[C@@H]([C@@H](C)CC(=O)C=C(C)C)C[C@@H]3O)c(OC)c2)ccc1O [TERPECURCUMIN F] | 15.7 | 19.4 | 15.2
COc1cc(/C=C/C(=O)/C=C(O)/C=C/c2ccc(O[C@]3(C)C=C[C@@H]([C@@H](C)CC(=O)C=C(C)C)C[C@@H]3O)cc2)ccc1O [TERPECURCUMIN G] | 17.1 | 15.9 | 14.5
COc1cc(/C=C/C(=O)/C=C(O)/C=C/c2cc(OC)c(O)c([C@H]3C=C(C)[C@@H](O)C[C@@H]3[C@@H](C)CCC=C(C)C)c2)ccc1O [TERPECURCUMIN H] | 54.6 | 43.7 | 84.3
COc1cc(/C=C/C(=O)/C=C(O)/C=C/c2cc(OC)c(O)c([C@H]3C=C(C)CC[C@@H]3[C@@H](C)CC(=O)C=C(C)C)c2)ccc1O [TERPECURCUMIN I] | 50.3 | 69.5 | 41.1
